The IC50 is the concentration needed to halve the response being measured.

Calls of active or inactive are those of the source. The calls are words filed in the database; no cut-off is given here.

Data set [1] concerns NIH3T3. Put plainly: Antimigratory activity against Swiss albino mouse 3T3 cells assessed as increase of cell numbers at 1 to 20 uM after 12 hrs by scratch-wound assay. Type of data set: functional, cell-based. Put shortly: (§1)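 Swiss 3T3 albino mouse fibroblasts, cultured in DMEM with 10% FCS and penicillin/streptomycin at 37 °C, 5% CO2. A scratch wound was made in the confluent monolayer. Compounds were tested at 1, 10 and 20 µM. PDGF 2 ng/mL served as positive control and a DMSO-only well as reference. The % increase in cells migrating and proliferating into the wounded area was read after 12 h. At least triplicate runs, mean ± SEM.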

The test system of data set [2] is NIH3T3. Put plainly: Antimigratory activity against Swiss albino mouse 3T3 cells assessed as increase of cell numbers at 2 ng/ml after 12 hrs by scratch-wound assay. The class given is functional. In short, it runs like this:
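Swiss 3T3 albino mouse fibroblasts were grown in DMEM with 10% fetal calf serum and penicillin/streptomycin at 37 °C and 5% CO2, and a scratch wound was made in the monolayer. PDGF (2 ng/mL) was incubated for 12 h. Read-out was the % of cells that migrated into and proliferated in the wounded area, relative to a cells-plus-DMSO control. At least triplicate; mean ± SEM.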

Data set [3] deals with Jurkat. Briefly: Inhibition of TNFalpha-induced NF-kappaB activation in human Jurkat cells at 10 to 55 uM after 24 hrs by electrophoretic mobility shift assay. Type of data set: cell-based. In short, it runs like this:
(§2)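 Jurkat T cells (3 × 10⁵ cells/mL) in RPMI 1640 with 10% FCS were preincubated 24 h with compound at 10, 20, 30 or 55 µM. They were then stimulated 1 h with rh-TNF-α 2.5 ng/mL. Nuclear extracts were probed with a [γ-³³P]-labelled NF-κB consensus oligonucleotide. Specificity was checked with a 100-fold molar excess of unlabelled oligo. Bands were quantified densitometrically by phosphorimager.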
For orientation: A gel shift assay detects complexes by their altered migration in electrophoresis.

Data set [4] has as its target Mitogen-activated protein kinase 14 (Homo sapiens, UniProt Q16539). Briefly: Inhibition of p38alpha after 1 hr by ELISA. On the technique in general: ELISA stands for enzyme-linked immunosorbent assay.
The test system of data set [5] is Jurkat. Put plainly: Inhibition of TNF-alpha-induced NFkappaB activation in human Jurkat cells at 10 to 20 uM after 24 hrs by electrophoretic mobility shift assay. The class given is cell-based. In short, it runs like this:
as §2

Data set [6] deals with Jurkat. Briefly: Cytotoxicity against human Jurkat cells at 55 uM after 22 hrs by MTT assay. Type of data set: cell-based. A general note: Tetrazolium dyes change colour on reduction, which living cells bring about.
The test system of data set [7] is Jurkat. Put plainly: Inhibition of TNF-alpha-induced NFkappaB activation in human Jurkat cells at 30 to 55 uM after 24 hrs by electrophoretic mobility shift assay. The class given is cell-based. Put shortly:
as §2

In data set [8] the test system is NIH3T3. Briefly: Antimigratory activity against Swiss albino mouse 3T3 cells assessed as increase of cell numbers at 1 uM after 12 hrs by scratch-wound assay. Type of data set: functional, cell-based. In short, it runs like this: as §1
Data set [9] concerns NIH3T3. Put plainly: Antimigratory activity against Swiss albino mouse 3T3 cells assessed as increase of cell numbers at 10 uM after 12 hrs by scratch-wound assay. Type of data set: functional, cell-based. Put shortly:
as §1

Chain of Mitogen-activated protein kinase 14 (Q16539 whole entry): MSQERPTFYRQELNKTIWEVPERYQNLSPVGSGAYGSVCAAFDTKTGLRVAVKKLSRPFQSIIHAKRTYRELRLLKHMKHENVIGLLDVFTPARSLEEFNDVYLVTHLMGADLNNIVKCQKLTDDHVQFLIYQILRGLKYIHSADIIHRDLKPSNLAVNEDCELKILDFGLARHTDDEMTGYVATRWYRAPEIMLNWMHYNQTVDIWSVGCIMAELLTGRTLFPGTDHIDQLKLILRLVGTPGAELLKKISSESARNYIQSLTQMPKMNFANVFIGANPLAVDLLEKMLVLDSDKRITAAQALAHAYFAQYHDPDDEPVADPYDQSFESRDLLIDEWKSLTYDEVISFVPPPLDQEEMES

With `O=C(O[C@@H]1Cc2c(O)cc(O)cc2O[C@@H]1c1cc(O)c(O)c(O)c1)c1cc(O)c(O)c(O)c1` [EPIGALOCATECHIN GALLATE], the result in data set [1] and in data set [3] was Active. Further, the Activity in data set [2] is reported as 59.5%. Further, half-maximal inhibition in [4] (IC50) was put at 2.21 µM.

Consider `COc1cc(/C=C/C(=O)O[C@@H]2Cc3c(O)cc(O)cc3O[C@@H]2c2cc(O)c(O)c(O)c2)ccc1O`, for which the outcome in [3] was Active.

For `COc1c(O)cc([C@H]2Oc3cc(O)cc(O)c3C[C@@H]2O)cc1O`, the result in data set [1] and in data set [3] was Active.

Take `COc1cc([C@H]2CC(=O)Oc3cc(O)c4c(c32)O[C@H](c2cc(O)c(OC)c(O)c2)[C@@H](O)C4)ccc1O`: the outcome in [1] and in data set [5] was Active. Besides, the Activity in data set [6] worked out at 11%. The same compound registered an IC50 in data set [4] of 50.8 µM. In data set [7], the outcome was inactive.

With `COc1ccc([C@H]2Oc3cc(O)cc(O)c3C[C@H]2OC(=O)c2cc(O)c(O)c(O)c2)cc1O`, the outcome in data set [8] was Active. Further, the outcome in [9] was inactive.

Consider `O=C(O[C@@H]1Cc2c(O)cc(O)cc2O[C@@H]1c1ccc(O)c(O)c1)c1cc(O)c(O)c(O)c1` [EPICATECHIN GALLATE], for which the outcome in data set [8] was Active. Moreover, the result in data set [9] was inactive. The compound further yielded an IC50 in data set [4] of 1.47 µM.

Turning to `COc1c(O)cc([C@H]2Oc3cc(O)cc(O)c3C[C@H]2O)cc1O`, in data set [3], the result was Active. The compound also had an IC50 in data set [4] of 39.2 µM.

Consider `COc1c(O)cc([C@H]2Oc3cc(O)cc(O)c3C[C@H]2OC(=O)c2cc(O)c(O)c(O)c2)cc1O`, for which the result in data set [1] and in [3] was Active.

The values above are taken from ChEMBL document CHEMBL1649352, “Catechin derivatives from Parapiptadenia rigida with in vitro wound-healing properties” (J Nat Prod, 2010).
